From ChEMBL document CHEMBL1152423, “Development of N-[11C]methylamino 4-hydroxy-2(1H)-quinolone derivatives as PET radioligands for the glycine-binding site of NMDA receptors” (Bioorg Med Chem, 2009)
One block for each molecule: values may come before it. The source made the active and inactive calls. The calls are words filed in the database; no cut-off is given here.

Key:
Glutamate NMDA receptor [1] = assay: Displacement of [3H]MDL-105519 from glycine binding site of NMDA receptor in rat cortical membrane by liquid scintillation counting; assay type: cell membranes
Outline: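 Washed rat cortical membranes in 50 mM Tris–HCl (pH 8.0) were incubated 45 min at 4 °C with [3H]MDL-105,519 (2 nM) plus buffer or displacer. Nonspecific binding was defined with excess unlabeled glycine. Samples were filtered on GF/B, washed three times with ice-cold buffer, and counted by liquid scintillation. Ki came from three determinations, each in triplicate.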

[2] = molecular target: T1, Glutamate NMDA receptor (Rattus norvegicus) (UniProt P35439+Q00959+Q00960+Q00961+Q62645+Q8VHN2+Q9R1M7); assay: Binding affinity to glycine binding site of NMDA receptor in hippocampus of rat brain by autoradiography; assay type: tissue-based; conditions: tested as the 11C-labelled form
Outline: (§1)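 Rat brain sagittal sections were preincubated 30 min at 25 °C in 50 mM Tris–HCl (pH 7.4), then incubated 30 min at 25 °C with the [11C]radioligand (1.59–2.13 nM). Sections were rinsed twice for 3 min in cold buffer, dipped in cold water, dried, and exposed to imaging plates for 60 min. Nonspecific binding was taken with the corresponding unlabeled ligand; specific binding is given per region.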

[3] = molecular target: T1, Glutamate NMDA receptor (Rattus norvegicus); assay: Binding affinity to glycine binding site of NMDA receptor in cerebral cortex of rat brain by autoradiography; assay type: tissue-based; conditions: tested as the 11C-labelled form; outline: as §1
[4] = molecular target: T1, Glutamate NMDA receptor (Rattus norvegicus); assay: Binding affinity to glycine binding site of NMDA receptor in thalamus of rat brain by autoradiography; assay type: tissue-based; conditions: tested as the 11C-labelled form; outline: as §1
[5] = molecular target: T1, Glutamate NMDA receptor (Rattus norvegicus); assay: Binding affinity to glycine binding site of NMDA receptor in striatum of rat brain by autoradiography; assay type: tissue-based; conditions: tested as the 11C-labelled form; outline: as §1
[6] = molecular target: T1, Glutamate NMDA receptor (Rattus norvegicus); assay: Binding affinity to glycine binding site of NMDA receptor in cerebellum of rat brain by autoradiography; assay type: tissue-based; conditions: tested as the 11C-labelled form; outline: as §1
[7] = molecular target: T1, Glutamate NMDA receptor (Rattus norvegicus); assay: Binding affinity to glycine binding site of NMDA receptor in hippocampus of rat brain by autoradiography in presence of glycine; assay type: tissue-based; conditions: tested as the 11C-labelled form
Outline: (§2)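 Hippocampal binding on rat brain slices: 30 min at 25 °C in 50 mM Tris–HCl (pH 7.4) with [11C]radioligand (1.59–2.13 nM), with or without a glycine-site drug (agonists at 1 mM). Slices were rinsed, dried and exposed to imaging plates for 60 min. PSL with drug was divided by PSL without drug to give % total binding, averaged over at least triplicate sections from three animals.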

[8] = molecular target: T1, Glutamate NMDA receptor (Rattus norvegicus); assay: Binding affinity to glycine binding site of NMDA receptor in hippocampus of rat brain by autoradiography in presence of glycine-site agonist D-serine; assay type: tissue-based; conditions: tested as the 11C-labelled form; outline: as §2
[9] = molecular target: T1, Glutamate NMDA receptor (Rattus norvegicus); assay: Binding affinity to glycine binding site of NMDA receptor in hippocampus of rat brain by autoradiography in presence of glycine-site antagonist L-703717; assay type: tissue-based; conditions: tested as the 11C-labelled form; outline: as §2
[10] = molecular target: T1, Glutamate NMDA receptor (Rattus norvegicus); assay: Binding affinity to glycine binding site of NMDA receptor in hippocampus of rat brain by autoradiography in presence of glycine-site antagonist methoxy-MDL-104653; assay type: tissue-based; conditions: tested as the 11C-labelled form; outline: as §2
[11] = molecular target: T1, Glutamate NMDA receptor (Rattus norvegicus); assay: Binding affinity to glycine binding site of NMDA receptor in hippocampus of rat brain by autoradiography in presence of glycine-site antagonist MDL-105519; assay type: tissue-based; conditions: tested as the 11C-labelled form; outline: as §2
Blood [12] = assay: Biodistribution in ddY mouse blood assessed per gram of tissue at 7.4 MBq, iv after 30 mins by gamma counting; assay type: ADME, organism-based; conditions: in vivo, 0.5 h
Outline: (§3)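 ddY mice (35–45 g) received about 7.4 MBq of [11C]radioligand in 0.2 ml into the tail vein and were decapitated at 1 or 30 min. Blood, cerebrum and cerebellum were gamma-counted with decay correction and expressed as % injected dose/g; tissue/blood ratios were derived. n=3 or 5.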

[13] = Biodistribution in ddY mouse cerebrum assessed per gram of tissue at 7.4 MBq, iv after 30 mins by gamma counting; assay type: ADME, organism-based; conditions: in vivo, 0.5 h; outline: as §3
Cerebellum [14] = assay: Biodistribution in ddY mouse cerebellum assessed per gram of tissue at 7.4 MBq, iv after 30 mins by gamma counting; assay type: ADME, organism-based; conditions: in vivo, 0.5 h; outline: as §3
[15] = Ratio of drug level in cerebrum to blood of ddY mouse at 7.4 MBq, iv after 30 mins; assay type: ADME, organism-based; outline: as §3
[16] = Ratio of drug level in cerebellum to blood of ddY mouse at 7.4 MBq, iv after 30 mins; assay type: ADME, organism-based; outline: as §3
Blood [17] = assay: Biodistribution in mouse blood assessed per gram of tissue at 7.4 MBq, iv after 1 min by gamma counting; assay type: ADME, organism-based; conditions: in vivo
[18] = Biodistribution in mouse cerebrum assessed per gram of tissue at 7.4 MBq, iv after 1 min by gamma counting; assay type: ADME, organism-based; conditions: in vivo
Cerebellum [19] = assay: Biodistribution in mouse cerebellum assessed per gram of tissue at 7.4 MBq, iv after 1 min by gamma counting; assay type: ADME, organism-based; conditions: in vivo
[20] = Ratio of drug level in cerebrum to blood of mouse at 7.4 MBq, iv after 1 min; assay type: ADME, organism-based
Outline: (§4)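 ddY mice (35–45 g) received ca. 7.4 MBq ¹¹C-labelled ligand (0.2 ml) by tail-vein injection and were decapitated at 1 min. Cerebrum and cerebellum were dissected, and radioactivity was gamma-counted with decay correction and expressed as % injected dose per gram tissue. The value is the tissue-to-blood ratio of % dose/g.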

[21] = Ratio of drug level in cerebellum to blood of mouse at 7.4 MBq, iv after 1 min; assay type: ADME, organism-based; outline: as §4
Glutamate NMDA receptor [22] = assay: Binding affinity to glycine binding site of NMDA receptor in rat brain; assay type: tissue-based
[23] = Plasma protein binding in rat at 0.67 to 0.89 […] after 30 mins by ultrafiltration; assay type: ADME, cell-free; conditions: read-out: PPB (converted)
Outline: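 Rat serum was diluted 10-fold in 66 mM phosphate buffer (pH 7.4) containing [11C]radioligand (0.67–0.89 MBq) and incubated 30 min at 30 °C. It was then ultrafiltered by centrifugation at 2000 rpm for 15 min. Radioactivity in whole plasma and in filtrate was counted to give % bound (mean, n=3).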

Blood [24] = assay: Biodistribution in ddY mouse blood assessed per gram of tissue at 7.4 MBq, iv after 1 min by gamma counting; assay type: ADME, organism-based; conditions: in vivo; outline: as §3
[25] = Biodistribution in ddY mouse cerebrum assessed per gram of tissue at 7.4 MBq, iv after 1 min by gamma counting; assay type: ADME, organism-based; conditions: in vivo; outline: as §3
Cerebellum [26] = assay: Biodistribution in ddY mouse cerebellum assessed per gram of tissue at 7.4 MBq, iv after 1 min by gamma counting; assay type: ADME, organism-based; conditions: in vivo; outline: as §3
[27] = Ratio of drug level in cerebrum to blood of ddY mouse at 7.4 MBq, iv after 1 min; assay type: ADME, organism-based; outline: as §3
[28] = Ratio of drug level in cerebellum to blood of ddY mouse at 7.4 MBq, iv after 1 min; assay type: ADME, organism-based; outline: as §3
[29] = Metabolic stability in ddY mouse brain at 7.4 MBq, iv after 30 mins by radio-TLC analysis; assay type: ADME, organism-based; conditions: 40 MBq, in the assay text read “40 MBq” for “7.4 MBq”, read-out: Activity
Outline: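 Mice received [11C]radioligand (40 MBq) iv and were killed at 30 min. Whole brain was homogenized in ice-cold MeOH and centrifuged at 10,000 rpm for 1 min at 4 °C. Extracts were analysed by radio-TLC using CHCl3/CH3CN 3:1, CHCl3/MeOH 9:1, or CH3CN as mobile phase; intact parent fraction was recorded.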

[30] = Metabolic stability in ddY mouse blood at 7.4 MBq, iv after 30 mins by radio-TLC analysis; assay type: ADME, organism-based; conditions: 40 MBq, in the assay text read “40 MBq” for “7.4 MBq”, read-out: Activity
Blood [31] = assay: Biodistribution in ddY mouse blood assessed per gram of tissue at 40 MBq, iv after 30 mins by gamma counting in presence of 5-ethyl-7-chloro-4-hydroxy-3-(3-[11C]methylaminophenyl)-2(1H)-quinolone; assay type: ADME, organism-based; conditions: in vivo, 0.5 h
Outline: (§5)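 Blocking study: [11C]radioligand was mixed with unlabeled ligand (2 mg/kg) and injected iv into ddY mice. Animals were killed at 30 min; blood, cerebrum and cerebellum were gamma-counted and expressed as % dose/g and tissue/blood ratios. Comparison with controls used the Mann–Whitney U-test.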

[32] = Biodistribution in ddY mouse cerebrum assessed per gram of tissue at 40 MBq, iv after 30 mins by gamma counting in presence of 5-ethyl-7-chloro-4-hydroxy-3-(3-[11C]methylaminophenyl)-2(1H)-quinolone; assay type: ADME, organism-based; conditions: in vivo, 0.5 h, in the assay text read “7.4 MBq” for “40 MBq”; outline: as §5
Cerebellum [33] = assay: Biodistribution in ddY mouse cerebellum assessed per gram of tissue at 40 MBq, iv after 30 mins by gamma counting in presence of 5-ethyl-7-chloro-4-hydroxy-3-(3-[11C]methylaminophenyl)-2(1H)-quinolone; assay type: ADME, organism-based; conditions: in vivo, 0.5 h, in the assay text read “7.4 MBq” for “40 MBq”; outline: as §5
[34] = Ratio of drug level in cerebrum to blood of ddY mouse at 40 MBq, iv after 30 mins in presence of 5-ethyl-7-chloro-4-hydroxy-3-(3-[11C]methylaminophenyl)-2(1H)-quinolone; assay type: ADME, organism-based; conditions: in vivo, 0.5 h, in the assay text read “7.4 MBq” for “40 MBq”; outline: as §5
[35] = Ratio of drug level in cerebellum to blood of ddY mouse at 40 MBq, iv after 30 mins in presence of 5-ethyl-7-chloro-4-hydroxy-3-(3-[11C]methylaminophenyl)-2(1H)-quinolone; assay type: ADME, organism-based; conditions: in vivo, 0.5 h, in the assay text read “7.4 MBq” for “40 MBq”; outline: as §5

Compound: CCc1cc(Cl)cc2[nH]c(=O)c(-c3cccc(NC)c3)c(O)c12
Ki (Glutamate NMDA receptor [1]): 11.8 nM | Activity [2]: 89% | Activity [3]: Active | Activity [4]: Active | Activity [5]: Active | Activity [6]: 75% | Activity [7]: 59% | Activity [8]: 59% | Activity [9]: 64% | Activity [10]: 64% | Activity [11]: 64%

Compound: [11CH3]Oc1ccc(Cc2cccc(-c3c(O)c4ccc(Cl)cc4[nH]c3=O)c2)cc1
Drug uptake (Blood [12]): 3.46 %ID/g | Drug uptake [13]: 0.2 %ID/g | Drug uptake (Cerebellum [14]): 0.24 %ID/g | Kp at 0.5 h [15]: 0.051 | Kp at 0.5 h [16]: 0.068 | Drug uptake (Blood [17]): 8.37 %ID | Drug uptake [18]: 0.32 %ID | Drug uptake (Cerebellum [19]): 0.36 %ID | Kp at 1 min [20]: 0.038 | Kp at 1 min [21]: 0.043

Compound: CCc1cc(Cl)cc2[nH]c(=O)c(-c3cccc(OC)c3)c(O)c12
Ki (Glutamate NMDA receptor [22]): 7.2 nM | fraction unbound at 0.5 h [23]: 0.06

Compound: CN(C)c1ccc(Cc2cccc(-c3c(O)c4ccc(Cl)cc4[nH]c3=O)c2)cc1
Ki (Glutamate NMDA receptor [1]): 22.2 nM

Results, then the molecule that gave them:

Ki (Glutamate NMDA receptor [22]): 167 nM
Compound: COc1cccc(-c2c(O)nc3cc(Cl)ccc3c2O)c1

Ki (Glutamate NMDA receptor [1]): 566 nM
Compound: COc1cccc(-c2c(O)c3c(N(C)C)cc(Cl)cc3[nH]c2=O)c1

Ki (Glutamate NMDA receptor [1]): 23.6 nM
Compound: COc1ccc(Nc2cccc(-c3c(O)c4ccc(Cl)cc4[nH]c3=O)c2)cc1

Drug uptake (Blood [24]): 20.91 %ID | Drug uptake [25]: 0.47 %ID | Drug uptake (Cerebellum [26]): 0.87 %ID | Drug uptake (Blood [12]): 9.08 %ID/g | Drug uptake [13]: 0.38 %ID/g | Drug uptake (Cerebellum [14]): 0.53 %ID/g | Kp at 1 min [27]: 0.022 | Kp at 1 min [28]: 0.042 | Kp at 0.5 h [15]: 0.042 | Kp at 0.5 h [16]: 0.058 | remaining at 0.5 h [29]: 70% | remaining at 0.5 h [30]: 93% | Drug uptake (Blood [31]): 7.77 %ID | Drug uptake [32]: 0.34 %ID | Drug uptake (Cerebellum [33]): 0.34 %ID | Ratio [34]: 0.044 | Ratio [35]: 0.044 | fraction unbound at 0.5 h [23]: 0.29
Compound: CCc1cc(Cl)cc2[nH]c(=O)c(-c3cccc(N[11CH3])c3)c(O)c12
